Screening results: PubChem, several laboratories
NF-kB expr up: activators of NF-kB expression in neurons, primary screen, cell-based, HTS; human neuronal cells, NF-kB reporter expression; stronger effect = higher value; fold change at 12.5 µM; hit rate 1.6% among 190,000; AID 1239, 2008; in the data active means fold change above about 3.3
APP 5'UTR act: activators of APP 5'UTR luciferase reporter, primary screen, SH-SY5Y cells; activation, % at 2 µM; hit rate 1% among 190,000; AID 1276, 2008; SH-SY5Y APP 5'UTR luciferase reporter, luminescence; zero percent = DMSO vehicle wells;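 active means activation above a set limit, based on mean plus 3 SD of controls, cut at about 140% in these data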
STAT1 blocker: STAT1 signaling inhibitors, primary screen, cell-based, HTS, luciferase reporter; NIH 3T3 STAT1-luciferase reporter, IFN-gamma, luminescence; hit rate 0.35% among 200,000; inhibition, % at 5.5 µM;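 active means inhibition above a set limit, the mean inhibition across all tested compounds plus 3 SD, cut at about 34% in these data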;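 further: 0% = IFN-gamma with DMSO and 100% = IFN-gamma with 300 µM nifuroxazide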
STAT3 blocker: IL-6 driven STAT3 reporter inhibitors, primary screen, U3A cells, luciferase, luminescence, MLSCN library | IL-6 STAT3-luciferase reporter; host cell line lacks STAT1 | inhibition, % at 5.5 µM | hit rate 0.89% among 190,000 | AID 862, 2007;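 active means inhibition above the mean inhibition across all screened compounds plus 3 SD, cut at about 44% in these data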;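 further: 0% = DMSO only wells and 100% = 100 µM nifuroxazide control wells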
STAT3 act: IL-6 driven STAT3 reporter potentiators, primary screen, U3A cells, luciferase, luminescence, MLSCN library. AID 871, 2007. hit rate 0.91% among 190,000. activation (% of control), % at 5.6 µM. IL-6 STAT3-luciferase reporter; 100% = signal with IL-6 EC80 alone;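 active means activation above the screen-wide mean of compound activation plus 3 SD, cut at about 130% in these data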;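 further: 0% = background luminescence of wells with medium and substrate only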
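Test system: human U3A cells carrying STAT3-luciferase construct; control set: IL-6-only wells as 100% reference; timing: compound pre-incubation 1 h before IL-6, then 6 h stimulation at 37 °C; also added: IL-6 stimulus at 33 ng/mL final; evaluation: % activation versus median of IL-6-stimulated wells; detection: reporter luminescence signal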
STAT1 act: STAT1 signaling activators, primary screen, cell-based, HTS, luciferase reporter. AID 932, 2007. activation (% of control), % at 5.5 µM. NIH 3T3 STAT1-luciferase reporter, IFN-gamma, luminescence; 100% = IFN-gamma alone, no compound. hit rate 2.6% among 200,000;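 active means activation above the screen-wide mean activation plus 3 SD, cut at about 130% in these data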;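 further: raw ratio to IFN-gamma control signal so 100% means no change and 0% no light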
STAT1 activ conf: STAT1 signaling activators, confirmation, cell-based, HTS, luciferase reporter. shares compounds with STAT1 act. NIH 3T3 STAT1-luciferase reporter, IFN-gamma potentiation, luminescence; 100% = IFN-gamma EC80 alone, no compound. activation (% of control), % at 5.7 µM. hit rate 97% among 1,200. AID 1262, 2008;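 active means activation above a set limit carried over from the earlier primary STAT1 screen, cut at about 140% in these data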;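 further: simple ratio to median IFN-gamma plus DMSO wells so 0% means no light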
NFkB act STAT1ct: NF-kB reporter activators, TNF-alpha stimulated, counter-screen for STAT1 activator project, cell-based, HEK293T, luciferase luminescence. shares compounds with STAT1 act. activation (% of control), % at 5.7 µM. 100% = TNF-alpha with vehicle only. hit rate 43% among 1,200;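 active means activation above the mean of solvent-only control wells plus 3 SD, set per campaign, cut at about 130% in these data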;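 further: TNF-alpha given at a submaximal dose yielding about 80% of full reporter signal; values are well signal over median control so 100% means no change and 0% no light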
STAT3 act STAT1c: STAT3 reporter activation by STAT1 hits, confirmation, counter-screen for STAT1 activator project, U3A cells, luciferase, luminescence | shares compounds with STAT1 act | activation (% of control), % at 5.7 µM | IL-6; cells lack STAT1; 100 = IL-6 alone, no compound effect | AID 1316, 2008 | hit rate 46% among 1,200;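 active means activation above the solvent-only control well mean plus 3 SD, set per plate batch, cut at about 110% in these data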;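 further: 0% = no luminescence and 100% = median IL-6 plus DMSO wells; higher means more STAT3 reporter activation so hits are non-selective activators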
An asterisk follows results filed as active; nt = not tested or not shown. Compounds with a hit are over-represented: about 4.9% of the library has one in this group of screens.

SMILES	NF-kB expr up	APP 5'UTR act	STAT1 blocker	STAT3 blocker	STAT3 act	STAT1 act	STAT1 activ conf	NFkB act STAT1ct	STAT3 act STAT1c
COc1ccc(C(=O)/C=C/Nc2cccc(C)n2)cc1OC	4.1*	36	-86	1	101	171*	209*	130	108
Cc1cc2nc(-c3ccc(NC(=O)C(C)C)cc3)oc2cc1C	3.4*	140*	-86	5	96	180*	237*	146*	118*
Cc1ccc2nc(-c3ccc(NC(=O)CN4C(=O)c5ccccc5C4=O)cc3)sc2c1	1.7	114	-69	4	98	162*	180*	130	118*
Cc1ccc(-c2ccccc2[C@@H]2C[C@H]3CN(C)C(=O)[C@]34CCCN24)o1	0.84	-1	-2	-2	106	100	nt	nt	nt
C/C(=N\Nc1nc2ccccc2[nH]1)c1ccc2c(c1)OCO2	1.2	36	13	-9	107	88	nt	nt	nt
S=C(Nc1ccc2c(c1)OCO2)Nc1ccc2c(c1)OCO2	1.5	51	-16	2	101	114	nt	nt	nt
CCCCNC(=S)NC(C)(C)CO	0.93	27	-9	-11	111	106	nt	nt	nt
COc1ccc(/C(C)=N/Nc2ccc(C(=O)O)cc2)cc1OC	6*	158*	-63	-25	125	157*	190*	120	119*
O=C1CSC2=NCN(c3ccc4c(c3)OCO4)CN12	1.7	69	-8	-14	114	108	nt	nt	nt
NNC(=O)c1ccc2nc(-c3ccc(Br)cc3)cn2c1	1.8	57	-69	4	108	162*	208*	132	115*
Cn1ncc([N+](=O)[O-])c1C(=O)n1nnc2ccccc21	1.3	0	-1	26	85	101	nt	nt	nt
O=C(O)COn1c(-c2ccc(Cl)cc2)nc2ccc(Cl)cc21	1.8	21	-15	-6	112	113	nt	nt	nt
Cc1cc(Cl)c(S(=O)(=O)Nc2cccc(O)c2)cc1OCC(N)=O	0.99	5	1	-4	101	99	nt	nt	nt
N#C/C(=N\Nc1ccc(Cl)cc1)C(=N)N1CCCCC1	7.4*	190*	-135	21	85	223*	316*	149*	118*
CC(=Nc1ccc(O)cc1)c1sc2ccccc2c1O	13*	171*	-77	18	93	170*	230*	150*	104
Clc1ccc(-c2nnc(-c3ccccc3Cl)o2)cc1	5.3*	202*	-67	40	67	161*	218*	123	95
Cc1ccccc1-c1nnc(Cc2ccccc2)o1	2.5	71	-61	6	98	154*	175*	135*	108
NS(=O)(=O)c1ccc(CCNC(=O)c2ccc(Cn3c(=O)[nH]c4ccccc4c3=O)cc2)cc1	1	-14	5	10	95	95	nt	nt	nt
C/C(=N\NC(=O)c1csc(C)c1C)c1ccc(C)s1	1.2	17	-20	-11	106	121	nt	nt	nt
O=C(/C(C=Nc1ccc(Br)cc1)=C(/O)c1ccco1)C(F)(F)F	5.7*	171*	-72	40	66	166*	201*	92	84
O=C(/C=C/c1ccco1)Nc1ccc(N2CCCC2)cc1	1.1	121	-67	-15	113	158*	187*	139*	113*
NC(=S)n1[nH]c(-c2ccccc2)c(N=Nc2ccccc2C(=O)N2CCOCC2)c1=O	0.93	-20	-6	-1	104	104	nt	nt	nt
O=C(c1ccc(Cl)cc1)n1c(NCc2ccccc2)n[nH]c1=S	1.1	24	-4	17	89	102	nt	nt	nt
Cc1ccc(N/C=C(/C#N)c2ccsc2)cc1C	5.2*	105	-107	-21	117	193*	235*	156*	125*
Cc1ccc(/C=C/C(=O)N2CCc3ccccc32)o1	8.2*	168*	-92	13	91	180*	224*	138*	109
SMILES	NF-kB expr up	APP 5'UTR act	STAT1 blocker	STAT3 blocker	STAT3 act	STAT1 act	STAT1 activ conf	NFkB act STAT1ct	STAT3 act STAT1c
O=C(Cc1ccc([N+](=O)[O-])cc1)N1N=C(C2CC2)CC1(O)C(F)(F)F (stereo unspecified)	1.2	2	4	12	97	95	nt	nt	nt
Cc1cc(/C=C2/NC(=O)N(c3ccccc3)C2=O)c(C)n1-c1cccnc1	1.2	86	-58	-10	112	151*	192*	132	119*
COc1ccc(NC(=O)N2CCCc3ccccc32)cc1	1.4	7	14	9	94	87	nt	nt	nt
CSc1ccc(/C=N/NC(=O)CNc2cccc3ccccc23)cc1	1.1	9	-1	-25	121	101	nt	nt	nt
CC1CCN(c2ncnc3c2cnn3-c2ccccc2)CC1	4.5*	nt	-60	30	81	154*	246*	136*	99
COc1cccc(N(C(=O)c2nc3nccc(C)n3n2)c2nc3ccccc3s2)c1	6*	190*	-81	1	102	173*	230*	177*	114*
